Source: paper PMC8263925 (The Journal of General Physiology, 2021)
Positions count from the first letter of the chain named.

Key:
Hv1 WT [1] = target: T1, Hv1 WT (Homo sapiens, UniProt Q96D96); format: cell-based
T1 sequence (Q96D96 1-273): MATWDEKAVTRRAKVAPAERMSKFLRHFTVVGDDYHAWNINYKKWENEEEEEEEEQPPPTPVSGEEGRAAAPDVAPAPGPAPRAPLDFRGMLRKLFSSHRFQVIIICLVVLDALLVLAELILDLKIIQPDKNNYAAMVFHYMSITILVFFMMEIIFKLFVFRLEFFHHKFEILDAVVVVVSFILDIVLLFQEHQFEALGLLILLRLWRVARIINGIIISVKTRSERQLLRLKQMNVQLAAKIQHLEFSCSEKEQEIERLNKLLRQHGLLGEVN
Summary of the method: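 WT channel in inside-out oocyte patches, symmetric pH 6.0, 22 ± 1°C. Holding −40 mV, depolarization to +120 mV; relative depolarization time td/(tr + td) of 0.1, 0.2, 0.3 or 0.5. 50 µM perfused into bath, then washed out. End-pulse current normalized. Decay fitted double-exponentially (τfast, τslow, weights, c∞); recovery fitted single-exponentially. n = 7, 7, 5, 8 per RDT; SEM.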

Hv1 WT [2] = target: T1, Hv1 WT; assay: G-V; format: cell-based
Summary of the method: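 Oocytes expressing WT channel (mRNA injected 1–3 d before). Inside-out patches at 22 ± 1°C; bath and pipette 100 mM Mes, 30 mM TEA methanesulfonate, 5 mM TEA chloride, 5 mM EGTA, pH 6.0. Steps to −20 to +130 mV, tails at −40 mV, with or without 50 µM in bath. G = (Itest − Itail)/(Vtest − Vtail), rundown-corrected via reference step. Boltzmann fit gave V1/2 and slope. ≥5 patches, SEM.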

Hv1 E153C = target: T2, Hv1 E153C (Homo sapiens, UniProt Q96D96, E153C); assay: Inside-out patch time course of inhibition, mutant channel; format: cell-based
T2 sequence (Q96D96 1-273 E153C): T1 sequence (Q96D96 1-273) with E153C
Summary of the method: (§1)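 Xenopus oocytes injected with mutant-channel mRNA 1–3 d earlier, kept at 18°C in ND96. Inside-out patches at 22 ± 1°C in symmetric Mes/TEA solutions, pH 6.0. Held at −40 mV and pulsed to +120 mV at relative depolarization time 0.2 (3 s/15 s). 50 µM perfused into bath. End-pulse current leak- and rundown-corrected. Decay fitted double-exponentially (τfast, τslow, cfast, cslow); washout recovery single-exponentially (τoff).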

Hv1 F156A = target: T3, Hv1 F156A (Homo sapiens, UniProt Q96D96, F156A); assay: as above; format: cell-based; conditions: 50 µM
T3 sequence (Q96D96 1-273 F156A): T1 sequence (Q96D96 1-273) with F156A
Summary of the method: as §1

Hv1 E171Q = target: T4, Hv1 E171Q (Homo sapiens, UniProt Q96D96, E171Q); assay: as above; format: cell-based; conditions: 50 µM
T4 sequence (Q96D96 1-273 E171Q): T1 sequence (Q96D96 1-273) with E171Q
Summary of the method: as §1

Hv1 D185A = target: T5, Hv1 D185A (Homo sapiens, UniProt Q96D96, D185A); assay: as above; format: cell-based; conditions: 50 µM
T5 sequence (Q96D96 1-273 D185A): T1 sequence (Q96D96 1-273) with D185A
Summary of the method: as §1

Hv1 W207Y = target: T6, Hv1 W207Y (Homo sapiens, UniProt Q96D96, W207Y); assay: as above; format: cell-based; conditions: 50 µM
T6 sequence (Q96D96 1-273 W207Y): T1 sequence (Q96D96 1-273) with W207Y
Summary of the method: as §1

Hv1 WT [3] = target: T1, Hv1 WT; assay: Kinetic simulation of HIF-mediated inhibition, four-state model S; conditions: room temperature, closed VSD
[4] = 50 μM, double-exponential fit, RDT 0.1-0.5

- relative contribution of the slow component, cslow / (cfast + cslow) (Hv1 WT [1]; 50 μM, RDT = 0.2): 0.51
- τfast, time constant of fast component of inhibition (Hv1 WT [1]; [4]): < 5 s
- τslow, time constant of slow component of inhibition (Hv1 WT [1]; [4]): > 40 s
- τslow, RDTon = 0.1/τslow, RDTon = 0.5 (Hv1 WT [1]; 50 μM, experimental): 1.15 ± 0.20
- τoff, recovery from inhibition (Hv1 WT [1]; after 50 µM, RDT = 0.2): 94 ± 7 s
- τoff, time constant of recovery from inhibition (Hv1 WT [1]; after 50 μM, single-exponential fit, RDT 0.1-0.5): ≥ 80 s
- shift to more positive potentials in the V1/2 of activation (Hv1 WT [2]; 50 μM, pHi = pHo = 6.0): ~15 mV
- slope of G-V curve in the presence of inhibitor (Hv1 WT [2]; 50 µM, pHi = pHo = 6.0 (11 ± 1 without HIF)): 13 ± 1 mV
- V1/2 of G-V curve in the presence of inhibitor (Hv1 WT [2]; 50 µM, pHi = pHo = 6.0 (53 ± 3 mV without HIF)): 68 ± 2 mV
- total extent of inhibition vs WT (Hv1 E153C; 50 µM): did not decrease
- relative contribution of the slow component, cslow / (cfast + cslow) (Hv1 E153C; 50 μM, RDT = 0.2): 0.80
- τoff, recovery from inhibition (Hv1 E153C; after 50 µM, RDT = 0.2): 294 ± 57 s
- effect of mutation on inhibition (Hv1 F156A): did not result in any significant change
- reduction of the extent of inhibition vs WT (Hv1 E171Q): 46%
- τslow (Hv1 E171Q; too slow to be accurately quantified): > 200 s
- effect of mutation on extent or time course of inhibition (Hv1 D185A): did not appreciably affect
- reduction of the extent of inhibition vs WT (Hv1 W207Y): 38%
- τslow (Hv1 W207Y): > 200 s
- energy barriers to cross in and out of site 2 (Hv1 WT [3]): ~20 kcal/mol
SMILES: Cc1[nH]c(N)nc1CCC(=O)c1cc(F)cc(F)c1 [HIF, 3-(2-amino-5-methyl-1H-imidazol-4-yl)-1-(3,5-difluorophenyl)propan-1-one]
